Reference: ChEMBL document CHEMBL1125147, “Nonsteroidal cardiotonics. 3. New 4,5-dihydro-6-(1H-indol-5-yl)pyridazin-3(2H)-ones and related compounds with positive inotropic activities” (1990)

Columns and labels:
[1] = tested on: Rattus norvegicus; assay: Effective dose required to produce an increase in dP/dt by 1500 mmHg/s from that of the control in the anesthetized rats.; format: functional
Procedure, shortened: (§1)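 Male SPF Sprague–Dawley rats (350–450 g), thiabutarbital sodium 80–100 mg/kg ip, tracheotomized. LV pressure measured by a Millar microtip catheter passed via the right carotid artery. Compounds given as jugular iv bolus (0.5 mL/kg) in increasing doses every 10 min. Readings taken 10 min post-dose as steady state. ED1.5 (dP/dt +1500 mmHg/s at LVP 50 mmHg) from log-linear regression, log means. Max = peak rise in dP/dt and the dose giving it.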

[2] = tested on: Felis catus; assay: Effective dose required to produce an increase in dP/dt by 1500 mmHg/s from that of the control in the anesthetized cats.; format: functional
Procedure, shortened: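 Cats of both sexes, pentobarbitone 45 mg/kg ip plus 0.1 mg/kg min infusion, pump-ventilated, open chest. Dextran 10 mL/kg iv and desacetylmetipranolol 0.3 mg/kg iv for β-blockade failure. LV pressure by Millar tip catheter via the auricle. Increasing iv bolus doses every 10 min, read at 10 min. ED1.5 (dP/dt +1500 mmHg/s at LVP 50 mmHg) by log-linear regression, log means.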

[3] = tested on: Rattus norvegicus; assay: Maximum increase in dP/dt from that of the control in the anesthetized rats at dose 10.0 mg/kg; format: functional; procedure, shortened: as §1
[4] = tested on: Felis catus; assay: Maximum increase in dP/dt from that of the control in the anesthetized cats at dose 10.0 mg/kg

| Structure (SMILES) | ED1.5 [1] | other results |
| --- | --- | --- |
| O=C1COC(c2ccc3[nH]c(-c4ccncc4)cc3c2)=NN1 | 0.7 mg/kg |  |
| Oc1cnc(-c2ccc3[nH]c(-c4ccncc4)cc3c2)cn1 | 0.15 mg/kg |  |
| O=C1CCC(c2ccc3[nH]c(-c4ccncc4)cc3c2)=NN1 | 0.04 mg/kg |  |
| O=C1CCC(c2ccc3[nH]c(-c4ccnnc4)cc3c2)=NN1 | 0.02 mg/kg |  |
| CCc1c(-c2ccncc2)[nH]c2ccc(C3=NNC(=O)CC3)cc12 | 1.1 mg/kg |  |
| CC1CC(=O)NN=C1c1ccc2[nH]c(-c3ccncc3)cc2c1 (stereo not given) | 0.02 mg/kg | ED1.5 [2]: 0.007 mg/kg |
| O=C1CCC(c2ccc3[nH]c(-c4cccnc4)cc3c2)=NN1 | 2.5 mg/kg |  |
| O=C1CCC(c2ccc3[nH]c(-c4ccccc4O)cc3c2)=NN1 | 1.04 mg/kg |  |
| O=C1CCC(c2ccc3[nH]c(-c4cscn4)cc3c2)=NN1 | 0.26 mg/kg |  |
| Cc1c(-c2ccncc2)[nH]c2ccc(C3=NNC(=O)CC3)cc12 | 0.08 mg/kg |  |
| CCOC(=O)c1cc2cc(C3=NNC(=O)CC3)ccc2[nH]1 | 1.5 mg/kg |  |
| CC1(C)C(=O)NN=C1c1ccc2[nH]c(-c3ccncc3)cc2c1 | 0.25 mg/kg |  |
| Cc1c(-c2ccncc2)[nH]c2ccc(C3=NNC(=O)CC3C)cc12 (stereo not given) | 0.02 mg/kg |  |
| Cc1[nH]c(=O)c(C#N)cc1-c1ccncc1 [MILRINONE] | 0.15 mg/kg | ED1.5 [2]: 0.04 mg/kg; Max [3]: 3.4 mHg/s |
| COc1ccc(-c2nc3cc(C4=NNC(=O)CC4C)ccc3[nH]2)cc1 (stereo not given) [PIMOBENDAN] | 1.31 mg/kg | ED1.5 [2]: 0.6 mg/kg; Max [4]: 2.9 mHg/s |
